Measurements taken from ChEMBL document CHEMBL5712896, “Targeting EHMT2 reverses EGFR-TKI resistance in NSCLC by epigenetically regulating the PTEN/AKT signaling pathway” (2018).
The source made the active and inactive calls. The rule behind the calls is not given here.

Columns and labels:
PC-9/ER [1] = assay: Antiproliferative activity against human PC-9/ER cells assessed as inhibition of cell growth upto 10 uM incubated for 48 hrs by MTT assay; assay type: functional, cell-based
Method in brief: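 PC9/ER cells (made resistant by 3 months in Erlotinib, 0.5–2 μM, RPMI-1640 with 10% FBS) seeded at 8 × 10^4 cells/ml, left overnight, then exposed to 5 or 10 μM inhibitor (DMSO control) for 48 h. MTT (2.5 mg/ml stock) was added for 4 h at 37 °C, formazan dissolved in DMSO, OD read at 570 nm.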

PC-9/ER [2] = assay: Induction of apoptosis in human PC-9/ER cells assessed as viable cells at 10 uM for 48 hrs by annexin V/PI staining based flow cytometric analysis (reference value: 94.2%); assay type: functional; conditions: read-out: Activity
PC-9/ER [3] = assay: Induction of apoptosis in human PC-9/ER cells assessed as early apoptotic cells at 10 uM for 48 hrs by annexin V/PI staining based flow cytometric analysis (reference value: 1.9%); assay type: functional
PC-9/ER [4] = assay: Induction of apoptosis in human PC-9/ER cells assessed as late apoptotic cells at 10 uM for 48 hrs by annexin V/PI staining based flow cytometric analysis (reference value: 3.8%); assay type: functional
PC-9/ER [5] = assay: Induction of apoptosis in human PC-9/ER cells assessed as necrotic cells at 10 uM for 48 hrs by annexin V/PI staining based flow cytometric analysis (reference value: 0.1%); assay type: functional
HCC827ER [6] = assay: Induction of apoptosis in human HCC827ER cells assessed as viable cells at 10 uM for 48 hrs by annexin V/PI staining based flow cytometric analysis (reference value: 94.4%); assay type: functional; conditions: read-out: Activity
HCC827ER [7] = assay: Induction of apoptosis in human HCC827ER cells assessed as early apoptotic cells at 10 uM for 48 hrs by annexin V/PI staining based flow cytometric analysis (reference value: 1.8%); assay type: functional
HCC827ER [8] = assay: Induction of apoptosis in human HCC827ER cells assessed as late apoptotic cells at 10 uM for 48 hrs by annexin V/PI staining based flow cytometric analysis (reference value: 3.5%); assay type: functional
HCC827ER [9] = assay: Induction of apoptosis in human HCC827ER cells assessed as necrotic cells at 10 uM for 48 hrs by annexin V/PI staining based flow cytometric analysis (reference value: 0.3%); assay type: functional
HCC827ER [10] = assay: Induction of apoptosis in human HCC827ER cells assessed as increased cleaved-PARP expression at 10 uM measured by Western blot analysis; assay type: functional, cell-based
Method in brief: (§1)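 Resistant PC9/ER and HCC827/ER cells treated with 10 μM epigenetic inhibitor (DMSO control). Cleaved PARP detected by western blot on 10–15% SDS-PAGE with ECL, normalized to β-actin.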

PC-9/ER [11] = assay: Induction of apoptosis in human PC-9/ER cells assessed as increased cleaved-PARP expression at 10 uM measured by Western blot analysis; assay type: functional, cell-based; method in brief: as §1
PC-9/ER [12] = assay: Antitumor activity against human PC-9/ER cells xenografted in SCID mouse assessed as inhibition of tumor growth at 2.5 mg/kg, ip bid for 3 weeks; assay type: functional, organism-based
Method in brief: (§2)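 Male SCID mice, 7–8 weeks old, injected s.c. in the right flank with 5 × 10^6 PC9/ER cells in PBS. At an average tumor volume of 50 mm3, randomized into groups of n = 6: saline, UNC0642 2.5 mg/kg bid i.p., Erlotinib 12.5 mg/kg/day i.p., or both. Tumor volume tracked and body weight recorded; tumors weighed after sacrifice at 3 weeks.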

PC-9/ER [13] = assay: Antitumor activity against human PC-9/ER cells xenografted in SCID mouse assessed as reduction of tumor weight at 2.5 mg/kg, ip bid for 3 weeks relative to control; assay type: functional; parameters: scale not given: the % may be the effect or the level left; method in brief: as §2
PC-9/ER [14] = assay: Antitumor activity against human PC-9/ER cells xenografted in SCID mouse assessed as reduction of tumor weight at 2.5 mg/kg, ip bid for 3 weeks in presence of erlotinib relative to control; assay type: functional; parameters: scale not given: the % may be the effect or the level left; method in brief: as §2
Mus musculus [15] = assay: In vivo inhibition of AKT phosphorylation in human PC-9/ER cells xenografted SCID mouse assessed as reduction of H3K9Me2 expression at 2.5 mg/kg, ip bid for 3 weeks; assay type: functional, organism-based
Method in brief: (§3)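 Tumors were excised after 3 weeks from PC9/ER xenografts in SCID mice dosed with UNC0642 (2.5 mg/kg bid i.p.) with or without Erlotinib (12.5 mg/kg/day i.p.), saline as control. Tissue lysates were run on western blot for H3K9Me2, PTEN, p-AKT and AKT, normalized to β-actin or Histone3.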

Mus musculus [16] = assay: In vivo inhibition of AKT phosphorylation in human PC-9/ER cells xenografted SCID mouse assessed as increase in PTEN expression at 2.5 mg/kg, ip bid for 3 weeks; assay type: functional, organism-based; method in brief: as §3
[17] = Upregulation of PTEN mRNA expression level in human PC-9/ER cells assessed as increase in fold change at 10 uM by Western blot analysis; assay type: functional; conditions: in the assay text read “real-time RT-PCR” for “Western blot analysis”
Method in brief: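 PC9/ER cells were treated with 10 μM UNC0638 or transfected with 20 nM EHMT2 siRNA, with DMSO or scramble siRNA as controls. Total RNA was extracted, reverse transcribed, and PTEN mRNA measured by SYBR Green real-time RT-PCR, normalized to GAPDH and expressed as fold change versus control. PTEN protein was checked separately by western blot against β-actin.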

| SMILES | Activity (PC-9/ER [1]) | viability at 10 µM (PC-9/ER [2]) [%] | Activity (PC-9/ER [3]) [%] | Activity (PC-9/ER [4]) [%] | Activity (PC-9/ER [5]) [%] | viability at 10 µM (HCC827ER [6]) [%] | Activity (HCC827ER [7]) [%] | Activity (HCC827ER [8]) [%] | Activity (HCC827ER [9]) [%] | Activity (HCC827ER [10]) | Activity (PC-9/ER [11]) | also measured |
| --- | --- | --- | --- | --- | --- | --- | --- | --- | --- | --- | --- | --- |
| O=C(/C=C/c1cccc(S(=O)(=O)Nc2ccccc2)c1)NO [BELINOSTAT] | Active | 75.8 | 12.8 | 10.5 | 0.9 | 82.3 | 9.4 | 7 | 1.3 | – | – | – |
| Cc1cn(CCN2CCN(c3ccccc3-c3cc(C#N)cc(C(=O)NCCCN4CCCC4)c3)CC2)c2ccccc12 | – | – | – | – | – | – | – | – | – | inactive | inactive | – |
| COc1cc2c(NC3CCN(C(C)C)CC3)nc(N3CCC(F)(F)CC3)nc2cc1OCCCN1CCCC1 | – | – | – | – | – | – | – | – | – | – | – | Activity (PC-9/ER [12]): Active; Activity (PC-9/ER [13]): 37.2%; Activity (PC-9/ER [14]): 68.2%; inhibition (Mus musculus [15]): Active; inhibition (Mus musculus [16]): Active |
| COc1cc2nc(N3CCCC3)nc(NCCCCCN3CCCC3)c2cc1OC | – | – | – | – | – | – | – | – | – | inactive | inactive | – |
| Cc1sc2c(c1C)C(c1ccc(Cl)cc1)=N[C@@H](CC(=O)OC(C)(C)C)c1nnc(C)n1-2 | Active | 89.8 | 4.8 | 5.2 | 0.2 | 63.4 | 26.4 | 10 | 0.2 | – | – | – |
| COc1cc2c(NC3CCN(C(C)C)CC3)nc(C3CCCCC3)nc2cc1OCCCN1CCCC1 | Active | 38.5 | 40.8 | 20.5 | 0.2 | 41.9 | 43.1 | 15 | 0 | Active | Active | fold change (FC) [17]: 2.5 |
| O=C(O)CCNc1cc(N2CCc3ccccc3CC2)nc(-c2ccccn2)n1 | – | – | – | – | – | – | – | – | – | inactive | inactive | – |
| Nc1ncn([C@@H]2O[C@H](CO)[C@@H](O)[C@H]2O)c(=O)n1 | Active | – | – | – | – | – | – | – | – | Active | Active | – |
| CC[C@H](C)n1cc(C)c2c(C(=O)NCc3c(C)cc(C)[nH]c3=O)cc(-c3ccc(N4CCNCC4)nc3)cc21 | Active | – | – | – | – | – | – | – | – | Active | Active | – |
| CC(C)N(C[C@H]1O[C@@H](n2cnc3c(N)ncnc32)[C@H](O)[C@@H]1O)[C@H]1C[C@@H](CCc2nc3cc(C(C)(C)C)ccc3[nH]2)C1 | – | – | – | – | – | – | – | – | – | inactive | inactive | – |
